In ChEMBL document CHEMBL1151261, “Antineoplastic agents. 509: synthesis of fluorcombstatin phosphate and related 3-halostilbenes(1)” (J Nat Prod, 2005):
Values after ≈ are worked out from the molar mass of the structure shown.

Experiments:
KM-20L2 = assay: Cytotoxicity against human KM20L2 cells after 48 hrs by sulforhodamine B assay; format: functional; settings: KM-20L2, 48 h
In short: (§1)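 Human tumor lines exposed to compound for 48 h, then fixed with trichloroacetic acid and stained with sulforhodamine B (NCI standard protocol); optical density read on a microplate reader. GI50 is the concentration giving a 50% reduction in net protein increase, calculated from optical density data.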

DU-145 = assay: Cytotoxicity against human DU145 cells after 48 hrs by sulforhodamine B assay; format: functional; settings: DU-145, 48 h; in short: as §1
NCI-H460 = assay: Cytotoxicity against human NCI-H460 cells after 48 hrs by sulforhodamine B assay; format: functional; settings: NCI-H460, 48 h; in short: as §1
BXPC-3 = assay: Cytotoxicity against human BxPC3 cells after 48 hrs by sulforhodamine B assay; format: functional; settings: BXPC-3, 48 h; in short: as §1
MCF7 = assay: Cytotoxicity against human MCF7 cells after 48 hrs by sulforhodamine B assay; format: functional; settings: MCF7, 48 h; in short: as §1
SF-268 = assay: Cytotoxicity against human SF268 cells after 48 hrs by sulforhodamine B assay; format: functional; settings: SF-268, 48 h; in short: as §1
P388 = assay: Cytotoxicity against mouse P388 cells after 48 hrs by Coulter particle counting; settings: P388, 48 h, read-out: ED50 (the source's name)

COc1ccc(/C=C/c2cc(Cl)c(OC)c(OC)c2)cc1O
GI50 (KM-20L2): 1.4 µg/mL (≈ 4.36 µM) | GI50 (DU-145): 0.038 µg/mL (≈ 0.118 µM) | GI50 (NCI-H460): 0.034 µg/mL (≈ 0.106 µM) | GI50 (BXPC-3): 0.59 µg/mL (≈ 1.84 µM) | GI50 (MCF7): 0.041 µg/mL (≈ 0.128 µM) | GI50 (SF-268): 0.048 µg/mL (≈ 0.15 µM) | EC50 (P388): 0.027 µg/mL (≈ 0.0842 µM)

COc1ccc(/C=C\c2cc(O)c(OC)c(OC)c2)cc1N.Cl
GI50 (KM-20L2): 1.3 µg/mL | GI50 (DU-145): 0.012 µg/mL | GI50 (NCI-H460): 0.035 µg/mL | GI50 (BXPC-3): 1 µg/mL | GI50 (MCF7): < 0.01 µg/mL | GI50 (SF-268): 0.0022 µg/mL | EC50 (P388): 0.0289 µg/mL

COc1ccc(/C=C/c2cc(O)c(OC)c(OC)c2)cc1[N+](=O)[O-]
GI50 (KM-20L2): 1.2 µg/mL (≈ 3.62 µM) | GI50 (DU-145): 0.36 µg/mL (≈ 1.09 µM) | GI50 (NCI-H460): 0.25 µg/mL (≈ 0.755 µM) | GI50 (BXPC-3): 1.1 µg/mL (≈ 3.32 µM) | GI50 (MCF7): 0.56 µg/mL (≈ 1.69 µM) | GI50 (SF-268): 0.41 µg/mL (≈ 1.24 µM) | EC50 (P388): 0.224 µg/mL (≈ 0.676 µM)

COc1ccc(/C=C\c2cc(O)c(OC)c(OC)c2)cc1[N+](=O)[O-]
GI50 (KM-20L2): 1.8 µg/mL (≈ 5.43 µM) | GI50 (DU-145): 0.39 µg/mL (≈ 1.18 µM) | GI50 (NCI-H460): 0.31 µg/mL (≈ 0.936 µM) | GI50 (BXPC-3): 2.5 µg/mL (≈ 7.55 µM) | GI50 (MCF7): 0.49 µg/mL (≈ 1.48 µM) | GI50 (SF-268): 0.62 µg/mL (≈ 1.87 µM) | EC50 (P388): 0.402 µg/mL (≈ 1.21 µM)

C1COCCN1.C1COCCN1.COc1ccc(/C=C\c2cc(F)c(OC)c(OC)c2)cc1OP(=O)(O)O
GI50 (KM-20L2): > 1 µg/mL | GI50 (DU-145): 0.0046 µg/mL | GI50 (NCI-H460): 0.005 µg/mL | GI50 (BXPC-3): 0.73 µg/mL | GI50 (MCF7): 0.0079 µg/mL | GI50 (SF-268): 0.0087 µg/mL | EC50 (P388): 0.015 µg/mL

COc1cc(/C=C\c2ccc(OC)c(OP(=O)([O-])[O-])c2OP(=O)([O-])[O-])cc(OC)c1OC.[Na+].[Na+].[Na+].[Na+]
GI50 (KM-20L2): 0.53 µg/mL | GI50 (DU-145): 0.034 µg/mL | GI50 (NCI-H460): 0.038 µg/mL | GI50 (BXPC-3): 1.5 µg/mL | GI50 (MCF7): 0.024 µg/mL | GI50 (SF-268): 0.036 µg/mL | EC50 (P388): < 0.01 µg/mL

COc1ccc(/C=C\c2cc(OC)c(OC)c([N+](=O)[O-])c2)cc1[N+](=O)[O-]
GI50 (KM-20L2): 0.27 µg/mL (≈ 0.749 µM) | GI50 (DU-145): 0.34 µg/mL (≈ 0.944 µM) | GI50 (NCI-H460): 0.24 µg/mL (≈ 0.666 µM) | GI50 (BXPC-3): 0.39 µg/mL (≈ 1.08 µM) | GI50 (MCF7): 0.37 µg/mL (≈ 1.03 µM) | GI50 (SF-268): 0.59 µg/mL (≈ 1.64 µM) | EC50 (P388): > 10 µg/mL

COc1ccc(/C=C\c2cc(Br)c(OC)c(OC)c2)cc1OP(=O)([O-])[O-].[Rb+].[Rb+]
GI50 (KM-20L2): 2.6 µg/mL | GI50 (DU-145): 0.042 µg/mL | GI50 (NCI-H460): 0.041 µg/mL | GI50 (BXPC-3): 0.56 µg/mL | GI50 (MCF7): 0.043 µg/mL | GI50 (SF-268): 0.023 µg/mL | EC50 (P388): < 0.01 µg/mL

COc1ccc(/C=C\c2cc(Br)c(OC)c(OC)c2)cc1OP(=O)([O-])[O-].[K+].[K+]
GI50 (KM-20L2): 0.24 µg/mL | GI50 (DU-145): 0.0028 µg/mL | GI50 (NCI-H460): 0.0029 µg/mL | GI50 (BXPC-3): 0.2 µg/mL | GI50 (MCF7): 0.0035 µg/mL | GI50 (SF-268): 0.0032 µg/mL | EC50 (P388): < 0.01 µg/mL

C1CCNCC1.C1CCNCC1.COc1ccc(/C=C\c2cc(F)c(OC)c(OC)c2)cc1OP(=O)(O)O
GI50 (KM-20L2): > 1 µg/mL | GI50 (DU-145): 0.011 µg/mL | GI50 (NCI-H460): 0.022 µg/mL | GI50 (BXPC-3): 0.39 µg/mL | GI50 (MCF7): 0.011 µg/mL | GI50 (SF-268): 0.0075 µg/mL | EC50 (P388): 0.004 µg/mL

COc1ccc(/C=C\c2cc(Br)c(OC)c(OC)c2)cc1OP(=O)([O-])[O-].[Mg+2]
GI50 (KM-20L2): 0.27 µg/mL | GI50 (DU-145): 0.0045 µg/mL | GI50 (NCI-H460): 0.0039 µg/mL | GI50 (BXPC-3): 0.074 µg/mL | GI50 (MCF7): 0.0045 µg/mL | GI50 (SF-268): 0.0053 µg/mL | EC50 (P388): < 0.01 µg/mL

COc1ccc(/C=C\c2cc(N)c(OC)c(OC)c2)cc1N
GI50 (KM-20L2): 0.03 µg/mL (≈ 0.0999 µM) | GI50 (DU-145): 0.044 µg/mL (≈ 0.146 µM) | GI50 (NCI-H460): 0.014 µg/mL (≈ 0.0466 µM) | GI50 (BXPC-3): 0.053 µg/mL (≈ 0.176 µM) | GI50 (MCF7): < 0.01 µg/mL | GI50 (SF-268): 0.076 µg/mL (≈ 0.253 µM) | EC50 (P388): 0.036 µg/mL (≈ 0.12 µM)

COc1ccc(/C=C\c2cc(OC)c(OC)c(OC)c2)c(O)c1O [COMBRETASTATIN A-1]
GI50 (KM-20L2): 0.061 µg/mL (≈ 0.184 µM) | GI50 (DU-145): 0.17 µg/mL (≈ 0.512 µM) | GI50 (NCI-H460): 0.74 µg/mL (≈ 2.23 µM) | GI50 (BXPC-3): 4.4 µg/mL (≈ 13.2 µM) | EC50 (P388): 0.251 µg/mL (≈ 0.755 µM)

COc1ccc(/C=C\c2cc(Br)c(OC)c(OC)c2)cc1OP(=O)([O-])[O-].[Na+].[Na+]
GI50 (KM-20L2): 0.23 µg/mL | GI50 (DU-145): 0.0046 µg/mL | GI50 (NCI-H460): 0.0028 µg/mL | GI50 (BXPC-3): 0.093 µg/mL | GI50 (MCF7): 0.0041 µg/mL | GI50 (SF-268): 0.0034 µg/mL | EC50 (P388): < 0.01 µg/mL
